Calls of active or inactive are those of the source. The calls are words filed in the database; no cut-off is given here.
What was measured:
Cannabinoid receptor 1 [1] = target: T1, Cannabinoid receptor 1 (Mus musculus, UniProt P47746); test: Inverse agonist at mouse brain CB1R expressed in CHOK1 cell membranes assessed as inhibition of CP55940-stimulated [35S]GTP-gammaS binding measured after 60 mins by scintillation spectrometry
Cannabinoid receptor 2 = Cannabinoid receptor 2 (Mus musculus, UniProt P47936); test: Displacement of [3H]CP55940 from mouse CB2R expressed in CHOK1 cell membranes
Summary of the method: (§1)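 Displacement binding isotherms with [3H]-CP55940 as labeled ligand on plasma membranes from CHO-K1 cells expressing CB1R or CB2R. Ki was calculated by the Cheng-Prusoff equation. Values are mean ± SEM of 3 independent experiments, each run in triplicate.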

Cannabinoid receptor 1 [2] = target: T1, Cannabinoid receptor 1; test: Displacement of [3H]CP55940 from mouse brain CB1R expressed in CHOK1 cell membranes; summary of the method: as §1
[3] = target: T2, Nitric oxide synthase, inducible (Mus musculus) (UniProt P29477); test: Inhibition of iNOS in mouse RAW264.7 cells assessed as interferon gamma-induced NO production measured after 1 hr by fluorimetric assay; type: cell-based
T2 sequence (whole entry): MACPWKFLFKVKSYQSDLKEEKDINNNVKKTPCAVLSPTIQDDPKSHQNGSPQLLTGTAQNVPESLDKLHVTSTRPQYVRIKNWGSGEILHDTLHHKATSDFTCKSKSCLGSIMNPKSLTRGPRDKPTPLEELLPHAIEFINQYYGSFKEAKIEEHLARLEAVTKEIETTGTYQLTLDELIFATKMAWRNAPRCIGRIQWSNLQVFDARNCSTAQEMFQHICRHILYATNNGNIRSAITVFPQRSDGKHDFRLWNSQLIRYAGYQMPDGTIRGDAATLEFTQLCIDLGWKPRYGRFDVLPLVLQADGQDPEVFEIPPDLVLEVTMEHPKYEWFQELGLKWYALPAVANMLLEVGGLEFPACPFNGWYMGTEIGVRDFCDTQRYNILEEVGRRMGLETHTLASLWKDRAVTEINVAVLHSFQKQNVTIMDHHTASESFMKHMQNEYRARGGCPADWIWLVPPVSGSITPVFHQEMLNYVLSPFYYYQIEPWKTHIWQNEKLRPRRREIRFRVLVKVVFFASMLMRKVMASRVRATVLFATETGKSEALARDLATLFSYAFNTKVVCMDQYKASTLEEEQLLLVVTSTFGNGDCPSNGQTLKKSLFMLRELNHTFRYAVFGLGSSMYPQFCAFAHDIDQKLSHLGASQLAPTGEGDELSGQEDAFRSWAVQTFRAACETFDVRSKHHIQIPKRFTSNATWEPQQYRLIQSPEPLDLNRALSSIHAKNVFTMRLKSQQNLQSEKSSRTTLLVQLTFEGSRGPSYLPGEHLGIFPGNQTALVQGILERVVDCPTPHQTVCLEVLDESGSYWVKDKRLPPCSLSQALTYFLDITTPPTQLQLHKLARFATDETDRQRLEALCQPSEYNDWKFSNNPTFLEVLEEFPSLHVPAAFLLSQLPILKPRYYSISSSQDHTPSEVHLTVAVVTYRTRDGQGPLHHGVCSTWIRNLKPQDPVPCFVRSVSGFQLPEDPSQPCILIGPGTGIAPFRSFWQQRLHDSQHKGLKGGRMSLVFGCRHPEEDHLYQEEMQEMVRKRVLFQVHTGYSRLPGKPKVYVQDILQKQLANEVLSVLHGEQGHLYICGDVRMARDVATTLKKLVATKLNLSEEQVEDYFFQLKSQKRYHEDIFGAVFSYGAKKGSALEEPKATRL

Mus musculus [4] = test: Antifibrotic activity in CCl4-induced C57Bl6/J mouse liver fibrosis model assessed as reduction in iNOS level at 10 mg/kg administered via oral gavage for 4 weeks by immunostaining based method; type: functional, organism-based
Mus musculus [5] = test: Antifibrotic activity in CCl4-induced C57Bl6/J mouse liver fibrosis model assessed as reduction in liver fibrosis at 10 mg/kg administered via oral gavage for 4 weeks by picrosirius red staining based histological analysis; type: functional, organism-based
[6] = target: T2, Nitric oxide synthase, inducible (Mus musculus); test: Inhibition of iNOS in mouse RAW264.7 cells assessed as LPS-induced NO production measured after 1 hr by fluorimetric assay; type: cell-based
Mus musculus [7] = test: Antifibrotic activity in BDL-induced wild-type C57Bl6/J mouse liver damage model assessed as reduction in collagen deposition in liver at 30 mg/kg administered once daily via oral gavage by picrosirius staining based histological analysis; type: functional, organism-based
Mus musculus [8] = test: Antifibrotic activity in CCl4-induced C57Bl6/J mouse liver fibrosis model assessed as reduction in liver fibrosis at 3 mg/kg administered via oral gavage for 4 weeks by picrosirius red staining based histological analysis; type: functional, organism-based
Mus musculus [9] = test: In vivo antagonist activity at CB1R in C57Bl6/J mouse assessed as induction of anxiogenic behavior at 10 mg/kg administered once daily via oral gavage for 28 days by elevated plus maze test; type: functional, organism-based
Mus musculus [10] = test: Antifibrotic activity in BDL-induced wild-type C57Bl6/J mouse liver damage model assessed as reduction in liver fibrosis at 3 mg/kg administered once daily via oral gavage starting on day 6 post-BDL induction by picrosirius red staining based histological analysis; type: functional, organism-based
Mus musculus [11] = test: Antifibrotic activity in BDL-induced CB1R deficient C57Bl6/J mouse liver damage model assessed as reduction in collagen deposition in liver at 3 mg/kg administered once daily via oral gavage by picrosirius red staining based histological analysis; type: functional, organism-based
Mus musculus [12] = test: Antifibrotic activity in CCl4-induced C57Bl6/J mouse liver fibrosis model assessed as reduction in iNOS level at 3 mg/kg administered via oral gavage for 4 weeks by immunostaining based method; type: functional, organism-based

Sequence of Cannabinoid receptor 2 (P47936 whole entry): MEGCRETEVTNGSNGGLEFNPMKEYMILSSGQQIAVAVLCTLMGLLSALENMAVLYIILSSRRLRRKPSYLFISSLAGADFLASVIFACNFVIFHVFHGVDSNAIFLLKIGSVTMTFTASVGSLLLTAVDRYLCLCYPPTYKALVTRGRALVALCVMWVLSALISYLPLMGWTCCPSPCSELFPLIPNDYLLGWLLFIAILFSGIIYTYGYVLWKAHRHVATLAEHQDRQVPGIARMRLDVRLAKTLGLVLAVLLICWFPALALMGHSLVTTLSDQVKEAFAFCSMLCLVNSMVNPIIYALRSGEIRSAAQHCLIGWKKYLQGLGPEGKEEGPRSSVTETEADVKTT
T1 sequence (P47746 whole entry): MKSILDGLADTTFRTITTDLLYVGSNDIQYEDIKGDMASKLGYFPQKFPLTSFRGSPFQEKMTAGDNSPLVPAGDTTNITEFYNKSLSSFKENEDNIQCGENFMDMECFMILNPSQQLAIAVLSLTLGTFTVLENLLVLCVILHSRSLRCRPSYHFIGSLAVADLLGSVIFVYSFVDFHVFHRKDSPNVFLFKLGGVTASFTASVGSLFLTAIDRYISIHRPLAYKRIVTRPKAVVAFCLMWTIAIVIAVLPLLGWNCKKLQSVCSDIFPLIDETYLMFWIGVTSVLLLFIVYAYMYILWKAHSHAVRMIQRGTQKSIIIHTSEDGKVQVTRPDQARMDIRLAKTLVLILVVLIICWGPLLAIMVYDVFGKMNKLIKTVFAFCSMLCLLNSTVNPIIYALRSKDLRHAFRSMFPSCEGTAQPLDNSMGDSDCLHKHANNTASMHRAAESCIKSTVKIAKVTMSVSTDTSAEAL

Row | SMILES | IC50 (Cannabinoid receptor 1 [1]) [nM] | Ki (Cannabinoid receptor 2) [nM] | other results
1 | CCS/C(N)=N\C(=N/S(=O)(=O)c1ccc(Cl)cc1)N1CC(c2ccccc2)C(c2ccc(Cl)cc2)=N1 (stereo not given) | 534 | > 1000 | 
2 | CS/C(N)=N\C(=N/S(=O)(=O)c1ccc(C(F)(F)F)cc1)N1CC(c2ccccc2)C(c2ccc(Cl)cc2)=N1 (stereo not given) | 97 | > 1000 | Ki (Cannabinoid receptor 1 [2]): 63 nM
3 | C/C(N)=N\C(=N/S(=O)(=O)c1ccc(Br)cc1)N1CC(c2ccccc2)C(c2ccc(Cl)cc2)=N1 (stereo not given) | 19 | > 1000 | 
4 | C/C(N)=N\C(=N/S(=O)(=O)c1ccc(C)cc1)N1CC(c2ccccc2)C(c2ccc(Cl)cc2)=N1 (stereo not given) | 113 | > 1000 | 
5 | N/C(=N/C(=N\S(=O)(=O)c1ccc(Cl)cc1)N1CC(c2ccccc2)C(c2ccc(Cl)cc2)=N1)c1ccc(Cl)cc1 (stereo not given) | 18 | 158 | Ki (Cannabinoid receptor 1 [2]): 10 nM
6 | N/C(=N/C(=N\S(=O)(=O)c1ccc(Cl)cc1)N1CC(c2ccccc2)C(c2ccc(Cl)cc2)=N1)SCCc1ccccc1 (stereo not given) | 441 | > 1000 | 
7 | C/C(N)=N\C(=N/S(=O)(=O)c1ccc(I)cc1)N1CC(c2ccccc2)C(c2ccc(Cl)cc2)=N1 (stereo not given) | 65 | > 1000 | 
8 | N/C(=N/C(=N\S(=O)(=O)c1ccc(Cl)cc1)N1CC(c2ccccc2)C(c2ccc(Cl)cc2)=N1)c1cccs1 (stereo not given) | 101 | > 1000 | 
9 | N/C(=N/C(=N\S(=O)(=O)c1ccc(Cl)cc1)N1CC(c2ccccc2)C(c2ccc(Cl)cc2)=N1)c1cccc(Br)c1 (stereo not given) | 292 | 250 | 
10 | CS/C(N)=N\C(=N/S(=O)(=O)c1ccc(Cl)cc1)N1CC(c2ccccc2)C(c2ccc(Cl)cc2)=N1 (stereo not given) |  | > 1000 | 
11 | CC(C)(C)/C(N)=N\C(=N/S(=O)(=O)c1ccc(Cl)cc1)N1CC(c2ccccc2)C(c2ccc(Cl)cc2)=N1 (stereo not given) | 182 | > 1000 | 
12 | N/C(=N/C(=N\S(=O)(=O)c1ccc(Cl)cc1)N1CC(c2ccccc2)C(c2ccc(Cl)cc2)=N1)SCc1ccccc1 (stereo not given) | 213 | > 1000 | 
13 | C/C(N)=N\C(=N/S(=O)(=O)c1ccc(Cl)cc1)N1C[C@@H](c2ccccc2)C(c2ccc(Cl)cc2)=N1 |  |  | inhibition [3]: Active; Activity (Mus musculus [4]): Active; Activity (Mus musculus [5]): Active; inhibition [6]: Active
14 | CS/C(N)=N\C(=N/S(=O)(=O)c1ccc2ccccc2c1)N1CC(c2ccccc2)C(c2ccc(Cl)cc2)=N1 (stereo not given) | 2670 | > 1000 | Ki (Cannabinoid receptor 1 [2]): 29 nM
15 | C/C(N)=N\C(=N/S(=O)(=O)c1ccc(C(C)C)cc1)N1CC(c2ccccc2)C(c2ccc(Cl)cc2)=N1 (stereo not given) | 90 | > 1000 | Ki (Cannabinoid receptor 1 [2]): 10 nM
16 | N/C(=N/C(=N\S(=O)(=O)c1ccc(Cl)cc1)N1CC(c2ccccc2)C(c2ccc(Cl)cc2)=N1)c1ccc(F)cc1F (stereo not given) | 22 | 106 | 
17 | C/C(N)=N\C(=N/S(=O)(=O)c1ccc(OC(F)(F)F)cc1)N1CC(c2ccccc2)C(c2ccc(Cl)cc2)=N1 (stereo not given) | 76 | > 1000 | 
18 | N/C(=N/C(=N\S(=O)(=O)c1ccc(Cl)cc1)N1CC(c2ccccc2)C(c2ccc(Cl)cc2)=N1)C1CC1 (stereo not given) | 241 | > 1000 | 
19 | N/C(=N/C(=N\S(=O)(=O)c1ccc(Cl)cc1)N1CC(c2ccccc2)C(c2ccc(Cl)cc2)=N1)c1ccccn1 (stereo not given) | 33 | > 1000 | Ki (Cannabinoid receptor 1 [2]): 26 nM
20 | N/C(=N/C(=N\S(=O)(=O)c1ccc(Cl)cc1)N1CC(c2ccccc2)C(c2ccc(Cl)cc2)=N1)c1ccc(Br)cc1 (stereo not given) |  | > 1000 | 

Row | SMILES | IC50 (Cannabinoid receptor 1 [1]) [nM] | Ki (Cannabinoid receptor 2) [nM] | other results
21 | N/C(=N/C(=N\S(=O)(=O)c1ccc(Cl)cc1)N1CC(c2ccccc2)C(c2ccc(Cl)cc2)=N1)c1ccccc1 (stereo not given) | 117 | 1000 | 
22 | CNC(=NS(=O)(=O)c1ccc(Cl)cc1)N1CC(c2ccccc2)C(c2ccc(Cl)cc2)=N1 (stereo not drawn) [RAC-IBIPINABANT] | 76 |  | Ki (Cannabinoid receptor 1 [2]): 8.1 nM
23 | CC(C)/C(N)=N\C(=N/S(=O)(=O)c1ccc(Cl)cc1)N1CC(c2ccccc2)C(c2ccc(Cl)cc2)=N1 (stereo not given) | > 1000 | > 1000 | 
24 | N/C(=N/C(=N\S(=O)(=O)c1ccc(Cl)cc1)N1CC(c2ccccc2)C(c2ccc(Cl)cc2)=N1)SCCCc1ccccc1 (stereo not given) | 2640 | > 1000 | 
25 | C/C(N)=N\C(=N/S(=O)(=O)c1ccc(C(C)(C)C)cc1)N1CC(c2ccccc2)C(c2ccc(Cl)cc2)=N1 (stereo not given) | 30 | > 1000 | 
26 | C/C(N)=N\C(=N/S(=O)(=O)c1ccc2ccccc2c1)N1CC(c2ccccc2)C(c2ccc(Cl)cc2)=N1 (stereo not given) | 118 | > 1000 | 
27 | C/C(N)=N\C(=N/S(=O)(=O)c1ccccc1)N1CC(c2ccccc2)C(c2ccc(Cl)cc2)=N1 (stereo not given) | 2040 | > 1000 | 
28 | Cc1c(C(=O)NN2CCCCC2)nn(-c2ccc(Cl)cc2Cl)c1-c1ccc(Cl)cc1 |  |  | Activity (Mus musculus [7]): Active; Activity (Mus musculus [8]): Active; Activity (Mus musculus [9]): Active; Activity (Mus musculus [10]): inactive; Activity (Mus musculus [11]): inactive; Activity (Mus musculus [12]): inactive
29 | N/C(=N/C(=N\S(=O)(=O)c1ccc(Cl)cc1)N1CC(c2ccccc2)C(c2ccc(Cl)cc2)=N1)c1ccccc1F (stereo not given) | 72 | 107 | 
30 | N/C(COc1ccccc1)=N/C(=N\S(=O)(=O)c1ccc(Cl)cc1)N1CC(c2ccccc2)C(c2ccc(Cl)cc2)=N1 (stereo not given) | 125 | > 1000 | 
31 | C/C(N)=N\C(=N/S(=O)(=O)c1ccc(F)cc1)N1CC(c2ccccc2)C(c2ccc(Cl)cc2)=N1 (stereo not given) | 686 | > 1000 | 
32 | C/C(N)=N\C(=N/S(=O)(=O)c1ccc(C(F)(F)F)cc1)N1CC(c2ccccc2)C(c2ccc(Cl)cc2)=N1 (stereo not given) | 40 | > 1000 | Ki (Cannabinoid receptor 1 [2]): 5.7 nM
33 | C/C(N)=N\C(=N/S(=O)(=O)c1ccc(Cl)cc1)N1CC(c2ccccc2)C(c2ccc(Cl)cc2)=N1 (stereo not given) |  | > 1000 | 
34 | CS/C(N)=N\C(=N/S(=O)(=O)c1ccc(I)cc1)N1CC(c2ccccc2)C(c2ccc(Cl)cc2)=N1 (stereo not given) | 65 | > 1000 | Ki (Cannabinoid receptor 1 [2]): 10 nM
35 | N/C(=N/C(=N\S(=O)(=O)c1ccc(Cl)cc1)N1CC(c2ccccc2)C(c2ccc(Cl)cc2)=N1)c1ccc(F)cc1 (stereo not given) | 116 | 173 | 
36 | CC(C)S/C(N)=N\C(=N/S(=O)(=O)c1ccc(Cl)cc1)N1CC(c2ccccc2)C(c2ccc(Cl)cc2)=N1 (stereo not given) | 395 | > 1000 | 
37 | COc1cccc(/C(N)=N\C(=N/S(=O)(=O)c2ccc(Cl)cc2)N2CC(c3ccccc3)C(c3ccc(Cl)cc3)=N2)c1 (stereo not given) | 33 | 161 | 
38 | N/C(=N/C(=N\S(=O)(=O)c1ccc(Cl)cc1)N1CC(c2ccccc2)C(c2ccc(Cl)cc2)=N1)C12CC3CC(CC(C3)C1)C2 (stereo not given) | 226 | > 1000 | 
39 | COc1ccc(S(=O)(=O)/N=C(\N=C(/C)N)N2CC(c3ccccc3)C(c3ccc(Cl)cc3)=N2)cc1 (stereo not given) | 70 | > 1000 | 
40 | N/C(=N/C(=N\S(=O)(=O)c1ccc(Cl)cc1)N1CC(c2ccccc2)C(c2ccc(Cl)cc2)=N1)c1ccncc1 (stereo not given) | 603 | > 1000 | 
